Each structure is given as a SMILES string.

In one assay the test system is HL-60(TB). The assay can be described thus: Antileukemic activity against human HL-60(TB) cells assessed as inhibition of tumor growth after 24 hrs. It is filed as functional, cell-based. The settings on record: HL-60, 24 h.
The term IC50 denotes the midpoint of a concentration-inhibition curve. With `O=C1/C(=C\c2ccccc2)CN(C(=O)CC(=O)N2C/C(=C\c3ccccc3)C(=O)/C(=C/c3ccccc3)C2)C/C1=C\c1ccccc1`, the half-maximal inhibitory concentration (IC50) was determined as 290 nM.

As for `O=C1/C(=C\c2ccc(O)cc2)CN(C(=O)CC(=O)N2C/C(=C\c3ccc(O)cc3)C(=O)/C(=C/c3ccc(O)cc3)C2)C/C1=C\c1ccc(O)cc1`, the IC50 was found to be 1740 nM.

Take `N[C@@H](Cc1ccc(N(CCCl)CCCl)cc1)C(=O)O` [MELPHALAN]: the IC50 turned out to be 380 nM.

For another assay, the system named is SW-620. The assay can be described thus: Cytotoxicity against human SW620 cells assessed as inhibition of tumor growth after 24 hrs. Particulars: SW-620, 24 h. It is filed as functional, cell-based.
`O=C1/C(=C\c2ccccc2)CN(C(=O)CC(=O)N2C/C(=C\c3ccccc3)C(=O)/C(=C/c3ccccc3)C2)C/C1=C\c1ccccc1`: the IC50 was 50 nM.

On to `O=C1/C(=C\c2ccc(O)cc2)CN(C(=O)CC(=O)N2C/C(=C\c3ccc(O)cc3)C(=O)/C(=C/c3ccc(O)cc3)C2)C/C1=C\c1ccc(O)cc1`, for which the IC50 is 760 nM.

Turning to `N[C@@H](Cc1ccc(N(CCCl)CCCl)cc1)C(=O)O` [MELPHALAN], the concentration for half-maximal inhibition (IC50) stood at 26900 nM.

Tested on in the next assay: not listed separately
The assay can be described thus: Cytotoxicity against human HCT15 cells assessed as inhibition of tumor growth after 24 hrs. Particulars: HCT-15, 24 h. It is filed as functional, cell-based.
Turning to `O=C1/C(=C\c2ccccc2)CN(C(=O)CC(=O)N2C/C(=C\c3ccccc3)C(=O)/C(=C/c3ccccc3)C2)C/C1=C\c1ccccc1`, the IC50 is 170 nM.

For the compound `O=C1/C(=C\c2ccc(O)cc2)CN(C(=O)CC(=O)N2C/C(=C\c3ccc(O)cc3)C(=O)/C(=C/c3ccc(O)cc3)C2)C/C1=C\c1ccc(O)cc1`, the IC50 was 1170 nM.

The subject of another assay is HeLa. The assay can be described thus: Antiproliferative activity against human HeLa cells after 72 hrs by coulter counting analysis.
Settings: not given
It is filed as functional, cell-based. In outline: (§1)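 Cells exposed to a range of concentrations in RPMI 1640 at 37°C for 72 h. Surviving cells counted by Coulter counter. IC50 taken from concentration-response curves, mean ± SD of at least three independent experiments.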
`O=C1/C(=C\c2ccccc2)CN(C(=O)CC(=O)N2C/C(=C\c3ccccc3)C(=O)/C(=C/c3ccccc3)C2)C/C1=C\c1ccccc1` showed a 50% inhibitory concentration (IC50) of 910 nM.

`N[C@@H](Cc1ccc(N(CCCl)CCCl)cc1)C(=O)O` [MELPHALAN] showed an IC50 of 1700 nM.

A further assay deals with CCRF-CEM. The assay can be described thus: Antiproliferative activity against human CEM cells after 72 hrs by coulter counting analysis.
Settings: not given
It is filed as functional, cell-based. In outline:
as §1
Consider `O=C1/C(=C\c2ccccc2)CN(C(=O)CC(=O)N2C/C(=C\c3ccccc3)C(=O)/C(=C/c3ccccc3)C2)C/C1=C\c1ccccc1`, for which the IC50 was found to be 201 nM.

In the case of `N[C@@H](Cc1ccc(N(CCCl)CCCl)cc1)C(=O)O` [MELPHALAN], 1440 nM corresponded to half-maximal inhibition (IC50).

Tested on in a further assay: not listed separately
The assay can be described thus: Cytotoxicity against human NCI60 cells assessed as inhibition of tumor growth after 24 hrs. It is filed as functional, cell-based. Particulars: NCI60, 24 h.
Regarding `O=C1/C(=C\c2ccccc2)CN(C(=O)CC(=O)N2C/C(=C\c3ccccc3)C(=O)/C(=C/c3ccccc3)C2)C/C1=C\c1ccccc1`, the IC50 was found to be 240 nM.

With `O=C1/C(=C\c2ccc(O)cc2)CN(C(=O)CC(=O)N2C/C(=C\c3ccc(O)cc3)C(=O)/C(=C/c3ccc(O)cc3)C2)C/C1=C\c1ccc(O)cc1`, the IC50 worked out at 1660 nM.

`N[C@@H](Cc1ccc(N(CCCl)CCCl)cc1)C(=O)O` [MELPHALAN]: the concentration for half-maximal inhibition (IC50) was 19100 nM.

Another assay concerns SR. The assay can be described thus: Antileukemic activity against human SR cells assessed as inhibition of tumor growth after 24 hrs.
Settings: not given
It is filed as functional, cell-based.
In the case of `O=C1/C(=C\c2ccccc2)CN(C(=O)CC(=O)N2C/C(=C\c3ccccc3)C(=O)/C(=C/c3ccccc3)C2)C/C1=C\c1ccccc1`, the IC50 is 30 nM.

As for `O=C1/C(=C\c2ccc(O)cc2)CN(C(=O)CC(=O)N2C/C(=C\c3ccc(O)cc3)C(=O)/C(=C/c3ccc(O)cc3)C2)C/C1=C\c1ccc(O)cc1`, the IC50 was determined as 460 nM.

As to `N[C@@H](Cc1ccc(N(CCCl)CCCl)cc1)C(=O)O` [MELPHALAN], the 50% inhibitory concentration (IC50) is 3240 nM.

Tested on in a further assay: not listed separately
The assay can be described thus: Antiproliferative activity against human Molt4/C8 cells after 72 hrs by coulter counting analysis. It is filed as functional, cell-based. Particulars: MOLT-4, 72 h. In outline: as §1
For `O=C1/C(=C\c2ccccc2)CN(C(=O)CC(=O)N2C/C(=C\c3ccccc3)C(=O)/C(=C/c3ccccc3)C2)C/C1=C\c1ccccc1`, the IC50 worked out at 73 nM.

With `N[C@@H](Cc1ccc(N(CCCl)CCCl)cc1)C(=O)O` [MELPHALAN], 2810 nM corresponded to half-maximal inhibition (IC50).

The next assay relates to COLO 205. The assay can be described thus: Cytotoxicity against human COLO205 cells assessed as inhibition of tumor growth after 24 hrs. It is filed as functional, cell-based. Particulars: COLO 205, 24 h.
Turning to `O=C1/C(=C\c2ccccc2)CN(C(=O)CC(=O)N2C/C(=C\c3ccccc3)C(=O)/C(=C/c3ccccc3)C2)C/C1=C\c1ccccc1`, the IC50 turned out to be 160 nM.

`O=C1/C(=C\c2ccc(O)cc2)CN(C(=O)CC(=O)N2C/C(=C\c3ccc(O)cc3)C(=O)/C(=C/c3ccc(O)cc3)C2)C/C1=C\c1ccc(O)cc1`: the IC50 came out at 1660 nM.

With `N[C@@H](Cc1ccc(N(CCCl)CCCl)cc1)C(=O)O` [MELPHALAN], the IC50 is 32400 nM.

For another assay, the system named is K562. The assay can be described thus: Antileukemic activity against human K562 cells assessed as inhibition of tumor growth after 24 hrs. It is filed as functional, cell-based. The settings on record: K562, 24 h.
As to `O=C1/C(=C\c2ccccc2)CN(C(=O)CC(=O)N2C/C(=C\c3ccccc3)C(=O)/C(=C/c3ccccc3)C2)C/C1=C\c1ccccc1`, the IC50 was 50 nM.

On to `O=C1/C(=C\c2ccc(O)cc2)CN(C(=O)CC(=O)N2C/C(=C\c3ccc(O)cc3)C(=O)/C(=C/c3ccc(O)cc3)C2)C/C1=C\c1ccc(O)cc1`, for which the half-maximal inhibitory concentration (IC50) was found to be 530 nM.

Regarding `N[C@@H](Cc1ccc(N(CCCl)CCCl)cc1)C(=O)O` [MELPHALAN], the concentration for half-maximal inhibition (IC50) came out at 195000 nM.

Tested on in a further assay: not listed separately
The assay can be described thus: Antileukemic activity against human RPMI8226 cells assessed as inhibition of tumor growth after 24 hrs. It is filed as functional, cell-based. The settings on record: rpmi-8226.
As for `O=C1/C(=C\c2ccccc2)CN(C(=O)CC(=O)N2C/C(=C\c3ccccc3)C(=O)/C(=C/c3ccccc3)C2)C/C1=C\c1ccccc1`, the IC50 came out at 130 nM.

For `O=C1/C(=C\c2ccc(O)cc2)CN(C(=O)CC(=O)N2C/C(=C\c3ccc(O)cc3)C(=O)/C(=C/c3ccc(O)cc3)C2)C/C1=C\c1ccc(O)cc1`, the IC50 was determined as 350 nM.

For the compound `N[C@@H](Cc1ccc(N(CCCl)CCCl)cc1)C(=O)O` [MELPHALAN], the IC50 is 28200 nM.

The test system of another assay is L1210. The assay can be described thus: Antiproliferative activity against mouse L1210 cells after 72 hrs by coulter counting analysis. It is filed as functional, cell-based. The settings on record: L1210, 72 h.
`O=C1/C(=C\c2ccccc2)CN(C(=O)CC(=O)N2C/C(=C\c3ccccc3)C(=O)/C(=C/c3ccccc3)C2)C/C1=C\c1ccccc1` yielded an IC50 of 1230 nM.

The compound `N[C@@H](Cc1ccc(N(CCCl)CCCl)cc1)C(=O)O` [MELPHALAN] gave an IC50 of 4850 nM.

The next assay deals with KM12. The assay can be described thus: Cytotoxicity against human KM12 cells assessed as inhibition of tumor growth after 24 hrs. It is filed as functional, cell-based. Particulars: KM12, 24 h.
As for `O=C1/C(=C\c2ccccc2)CN(C(=O)CC(=O)N2C/C(=C\c3ccccc3)C(=O)/C(=C/c3ccccc3)C2)C/C1=C\c1ccccc1`, the IC50 was found to be 130 nM.

On to `O=C1/C(=C\c2ccc(O)cc2)CN(C(=O)CC(=O)N2C/C(=C\c3ccc(O)cc3)C(=O)/C(=C/c3ccc(O)cc3)C2)C/C1=C\c1ccc(O)cc1`, for which the half-maximal inhibitory concentration (IC50) was 690 nM.

Turning to `N[C@@H](Cc1ccc(N(CCCl)CCCl)cc1)C(=O)O` [MELPHALAN], the IC50 was found to be 57500 nM.

In another assay the test system is HCC 2998. The assay can be described thus: Cytotoxicity against human HCC2998 cells assessed as inhibition of tumor growth after 24 hrs. It is filed as functional, cell-based. The settings on record: HCC 2998, 24 h.
On to `O=C1/C(=C\c2ccccc2)CN(C(=O)CC(=O)N2C/C(=C\c3ccccc3)C(=O)/C(=C/c3ccccc3)C2)C/C1=C\c1ccccc1`, for which the IC50 amounted to 170 nM.

In the case of `O=C1/C(=C\c2ccc(O)cc2)CN(C(=O)CC(=O)N2C/C(=C\c3ccc(O)cc3)C(=O)/C(=C/c3ccc(O)cc3)C2)C/C1=C\c1ccc(O)cc1`, the half-inhibitory concentration (IC50) was 1740 nM.

With `N[C@@H](Cc1ccc(N(CCCl)CCCl)cc1)C(=O)O` [MELPHALAN], the IC50 was 52500 nM.

The record behind these values is ChEMBL document CHEMBL3352437, “Novel 3,5-bis(arylidene)-4-oxo-1-piperidinyl dimers: structure-activity relationships and potent antileukemic and antilymphoma cytotoxicity” (Eur J Med Chem, 2014).
